Source: ChEMBL document CHEMBL4265907, “Design, synthesis and pharmacological evaluation of N4,N6-disubstituted pyrimidine-4,6-diamine derivatives as potent EGFR inhibitors in non-small cell lung cancer” (Eur J Med Chem, 2018)

Key:
[1] = biological target: Receptor tyrosine-protein kinase erbB-2 (Homo sapiens) (UniProt P04626); assay: Inhibition of N-terminal His-tagged human HER2 cytoplasmic domain (676 to 1255 residues) expressed in baculovirus expression system at 1 uM using FAM-labeled peptide as substrate after 10 mins by mobility shift assay relative to control
Method in brief: (§1)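 Caliper mobility-shift kinase assay. Kinase in kinase base buffer was preincubated with compound for 10 min at room temperature. FAM-labelled peptide and ATP at Km were then added, and the reaction ran at 28 °C until quenched with buffer. Screening concentration was 1 µM. Percent inhibition = (max − conversion)/(max − min) × 100, with DMSO as max and a low control as min.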

[2] = biological target: Fibroblast growth factor receptor 1 (Homo sapiens) (UniProt P11362); assay: Inhibition of N-terminal GST-tagged human FGFR1 cytoplasmic domain (398 to 822 residues) expressed in baculovirus expression system at 1 uM using FAM-labeled peptide as substrate after 10 mins by mobility shift assay relative to control; method in brief: as §1
[3] = biological target: Fibroblast growth factor receptor 4 (Homo sapiens) (UniProt P22455); assay: Inhibition of N-terminal GST-tagged human FGFR4 cytoplasmic domain (460 to 802 residues) expressed in baculovirus expression system at 1 uM using FAM-labeled peptide as substrate after 10 mins by mobility shift assay relative to control; method in brief: as §1
[4] = biological target: Proto-oncogene tyrosine-protein kinase Src (Homo sapiens) (UniProt P12931); assay: Inhibition of N-terminal GST-tagged full length human SRC cytoplasmic domain (1 to 536 residues) expressed in baculovirus expression system at 1 uM using FAM-labeled peptide as substrate after 10 mins by mobility shift assay relative to control; method in brief: as §1
[5] = biological target: High affinity nerve growth factor receptor (Homo sapiens) (UniProt P04629); assay: Inhibition of N-terminal GST-tagged human TRKA cytoplasmic domain (436 to 790 residues) expressed in baculovirus expression system at 1 uM using FAM-labeled peptide as substrate after 10 mins by mobility shift assay relative to control; method in brief: as §1
[6] = biological target: Receptor-type tyrosine-protein kinase FLT3 (Homo sapiens) (UniProt P36888); assay: Inhibition of human N-terminal GST-tagged FLT3 cytoplasmic domain (564 to 993 residues) expressed in baculovirus expression system at 1 uM using FAM-labeled peptide as substrate after 10 mins by mobility shift assay relative to control; method in brief: as §1
[7] = biological target: Tyrosine-protein kinase JAK1 (Homo sapiens) (UniProt P23458); assay: Inhibition of human N-terminal GST-tagged JAK1 catalytic domain (850 to 1154 residues) expressed in baculovirus expression system at 1 uM using FAM-labeled peptide as substrate after 10 mins by mobility shift assay relative to control; method in brief: as §1
[8] = biological target: Non-receptor tyrosine-protein kinase TYK2 (Homo sapiens) (UniProt P29597); assay: Inhibition of human N-terminal GST-tagged TYK2 catalytic domain (871 to 1187 residues) expressed in baculovirus expression system at 1 uM using FAM-labeled peptide as substrate after 10 mins by mobility shift assay relative to control; method in brief: as §1
[9] = biological target: Mast/stem cell growth factor receptor Kit (Homo sapiens) (UniProt P10721); assay: Inhibition of recombinant human N-terminal GST-tagged c-KIT (544 to end residues) expressed in baculovirus infected Sf21 cells at 1 uM using FAM-labeled peptide as substrate after 10 mins by mobility shift assay relative to control; method in brief: as §1
[10] = biological target: Mitogen-activated protein kinase kinase kinase kinase 4 (Homo sapiens) (UniProt O95819); assay: Inhibition of human N-terminal GST-tagged full length MAP4K4 catalytic domain (1 to 328 residues) expressed in baculovirus expression system at 1 uM using FAM-labeled peptide as substrate after 10 mins by mobility shift assay relative to control; method in brief: as §1
[11] = biological target: Serine/threonine-protein kinase B-raf (Homo sapiens) (UniProt P15056); assay: Inhibition of recombinant human GST-tagged full length BRAF expressed in baculovirus expression system at 1 uM using FAM-labeled peptide as substrate after 10 mins by mobility shift assay relative to control; method in brief: as §1
[12] = biological target: T1, Inhibitor of nuclear factor kappa-B kinase subunit beta (Homo sapiens) (UniProt O14920); assay: Inhibition of human N-terminal His-tagged truncated IKKB (1 to 662 residues) expressed in baculovirus expression system at 1 uM using FAM-labeled peptide as substrate after 10 mins by mobility shift assay relative to control; method in brief: as §1
T1 sequence (whole entry): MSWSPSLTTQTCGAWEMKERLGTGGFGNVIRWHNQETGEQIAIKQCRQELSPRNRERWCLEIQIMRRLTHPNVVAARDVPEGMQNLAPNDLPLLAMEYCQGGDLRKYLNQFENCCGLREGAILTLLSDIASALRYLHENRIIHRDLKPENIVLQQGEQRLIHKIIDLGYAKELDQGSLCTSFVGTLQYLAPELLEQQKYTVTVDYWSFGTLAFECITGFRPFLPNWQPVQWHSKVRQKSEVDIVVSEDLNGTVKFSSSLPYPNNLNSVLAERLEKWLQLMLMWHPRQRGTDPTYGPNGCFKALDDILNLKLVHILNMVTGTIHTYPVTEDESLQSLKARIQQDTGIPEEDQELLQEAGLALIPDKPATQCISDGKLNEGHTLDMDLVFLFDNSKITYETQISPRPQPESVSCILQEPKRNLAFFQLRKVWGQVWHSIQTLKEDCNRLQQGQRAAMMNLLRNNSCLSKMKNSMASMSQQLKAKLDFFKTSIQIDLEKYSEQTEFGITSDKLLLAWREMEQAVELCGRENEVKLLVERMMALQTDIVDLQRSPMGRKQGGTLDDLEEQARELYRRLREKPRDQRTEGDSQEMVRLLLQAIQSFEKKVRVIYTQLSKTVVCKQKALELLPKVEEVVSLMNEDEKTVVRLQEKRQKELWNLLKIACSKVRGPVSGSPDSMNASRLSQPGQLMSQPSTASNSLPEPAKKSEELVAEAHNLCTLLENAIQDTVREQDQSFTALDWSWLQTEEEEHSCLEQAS

[13] = biological target: Serine/threonine-protein kinase PAK 2 (Homo sapiens) (UniProt Q13177); assay: Inhibition of human N-terminal GST-tagged full length PAK2 (1 to 524 residues) expressed in baculovirus expression system at 1 uM using FAM-labeled peptide as substrate after 10 mins by mobility shift assay relative to control; method in brief: as §1
[14] = biological target: Vascular endothelial growth factor receptor 1 (Homo sapiens) (UniProt P17948); assay: Inhibition of recombinant human GST-tagged FLT1 cytoplasmic domain (781 to 1338 residues) expressed in baculovirus expression system at 1 uM using FAM-labeled peptide as substrate after 10 mins by mobility shift assay relative to control; method in brief: as §1
A-431 = assay: Antiproliferative activity against human A431 cells after 72 hrs by MTT assay; assay type: functional, cell-based; conditions: A-431, 72 h
Method in brief: (§2)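 Cells seeded at 3000/well in growth medium with 10% FBS and left overnight. Treated in triplicate for 72 h at nine concentrations (0.458 to 30,000 nM), with DMSO-only controls. MTT (5 mg/mL) added for the last 4 h, formazan dissolved in DMSO, absorbance read at 490 nm. IC50 from non-linear sigmoidal dose-response fit.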

HCC827 = assay: Antiproliferative activity against human HCC827 cells after 72 hrs by MTT assay; assay type: functional, cell-based; conditions: HCC827, 72 h; method in brief: as §2
NCI-H1975 = assay: Antiproliferative activity against human NCI-H1975 cells after 72 hrs by MTT assay; assay type: functional, cell-based; conditions: NCI-H1975, 72 h; method in brief: as §2

Chain of Receptor tyrosine-protein kinase erbB-2 (Homo sapiens) (P04626 whole entry, the tested form may be a part): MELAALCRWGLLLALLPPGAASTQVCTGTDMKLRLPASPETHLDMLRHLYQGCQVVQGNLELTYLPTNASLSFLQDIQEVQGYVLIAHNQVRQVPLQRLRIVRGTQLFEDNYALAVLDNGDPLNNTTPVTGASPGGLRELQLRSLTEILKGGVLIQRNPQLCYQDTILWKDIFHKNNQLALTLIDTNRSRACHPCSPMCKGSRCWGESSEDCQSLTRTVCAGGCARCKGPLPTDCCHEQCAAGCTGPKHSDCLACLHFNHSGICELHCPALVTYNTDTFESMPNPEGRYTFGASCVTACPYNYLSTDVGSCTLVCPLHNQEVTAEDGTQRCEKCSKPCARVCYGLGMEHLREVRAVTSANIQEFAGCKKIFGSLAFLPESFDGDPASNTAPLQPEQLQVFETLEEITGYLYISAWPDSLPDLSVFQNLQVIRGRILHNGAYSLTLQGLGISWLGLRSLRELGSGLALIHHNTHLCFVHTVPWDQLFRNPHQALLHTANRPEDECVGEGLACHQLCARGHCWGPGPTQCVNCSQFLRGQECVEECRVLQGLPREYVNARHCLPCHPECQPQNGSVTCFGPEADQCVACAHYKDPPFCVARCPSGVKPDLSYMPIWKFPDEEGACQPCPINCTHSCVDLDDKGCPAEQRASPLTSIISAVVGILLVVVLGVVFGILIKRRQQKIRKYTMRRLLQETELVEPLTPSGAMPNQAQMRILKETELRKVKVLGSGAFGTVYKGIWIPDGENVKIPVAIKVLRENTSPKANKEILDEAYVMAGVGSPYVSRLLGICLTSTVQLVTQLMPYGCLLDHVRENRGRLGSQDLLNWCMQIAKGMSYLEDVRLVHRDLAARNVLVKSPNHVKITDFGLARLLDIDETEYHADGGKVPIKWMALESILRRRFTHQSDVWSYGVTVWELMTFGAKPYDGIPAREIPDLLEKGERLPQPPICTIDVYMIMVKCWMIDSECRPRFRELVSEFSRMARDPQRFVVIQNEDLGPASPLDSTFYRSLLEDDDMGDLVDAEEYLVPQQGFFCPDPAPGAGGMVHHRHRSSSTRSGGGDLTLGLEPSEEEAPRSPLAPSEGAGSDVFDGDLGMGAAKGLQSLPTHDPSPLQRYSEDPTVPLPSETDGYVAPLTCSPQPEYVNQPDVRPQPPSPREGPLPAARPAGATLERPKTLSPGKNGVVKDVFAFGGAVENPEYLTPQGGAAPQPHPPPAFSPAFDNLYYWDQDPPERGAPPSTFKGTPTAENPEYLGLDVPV
Chain of Serine/threonine-protein kinase B-raf (Homo sapiens) (P15056 whole entry, the tested form may be a part): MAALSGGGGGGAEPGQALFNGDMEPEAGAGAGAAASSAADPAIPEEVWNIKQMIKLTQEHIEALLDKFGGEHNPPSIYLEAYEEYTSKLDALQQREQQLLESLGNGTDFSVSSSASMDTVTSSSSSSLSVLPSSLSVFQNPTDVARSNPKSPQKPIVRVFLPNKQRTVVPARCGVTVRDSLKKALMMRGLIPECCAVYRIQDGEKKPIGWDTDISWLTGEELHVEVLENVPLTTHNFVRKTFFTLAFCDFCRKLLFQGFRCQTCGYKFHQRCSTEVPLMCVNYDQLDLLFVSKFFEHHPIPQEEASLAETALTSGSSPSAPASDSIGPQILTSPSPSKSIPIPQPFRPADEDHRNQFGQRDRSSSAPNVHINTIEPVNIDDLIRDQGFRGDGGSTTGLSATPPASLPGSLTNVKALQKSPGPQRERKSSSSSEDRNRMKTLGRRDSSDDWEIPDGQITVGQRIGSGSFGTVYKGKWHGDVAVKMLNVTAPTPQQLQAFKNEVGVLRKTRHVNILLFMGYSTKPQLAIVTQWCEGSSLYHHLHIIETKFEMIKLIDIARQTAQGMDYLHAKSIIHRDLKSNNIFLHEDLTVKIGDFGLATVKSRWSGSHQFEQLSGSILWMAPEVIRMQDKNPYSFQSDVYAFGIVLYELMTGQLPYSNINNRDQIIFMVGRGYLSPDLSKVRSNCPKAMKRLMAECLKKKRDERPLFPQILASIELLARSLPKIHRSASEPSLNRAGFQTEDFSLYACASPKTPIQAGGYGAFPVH
Chain of Tyrosine-protein kinase JAK1 (Homo sapiens) (P23458 whole entry, the tested form may be a part): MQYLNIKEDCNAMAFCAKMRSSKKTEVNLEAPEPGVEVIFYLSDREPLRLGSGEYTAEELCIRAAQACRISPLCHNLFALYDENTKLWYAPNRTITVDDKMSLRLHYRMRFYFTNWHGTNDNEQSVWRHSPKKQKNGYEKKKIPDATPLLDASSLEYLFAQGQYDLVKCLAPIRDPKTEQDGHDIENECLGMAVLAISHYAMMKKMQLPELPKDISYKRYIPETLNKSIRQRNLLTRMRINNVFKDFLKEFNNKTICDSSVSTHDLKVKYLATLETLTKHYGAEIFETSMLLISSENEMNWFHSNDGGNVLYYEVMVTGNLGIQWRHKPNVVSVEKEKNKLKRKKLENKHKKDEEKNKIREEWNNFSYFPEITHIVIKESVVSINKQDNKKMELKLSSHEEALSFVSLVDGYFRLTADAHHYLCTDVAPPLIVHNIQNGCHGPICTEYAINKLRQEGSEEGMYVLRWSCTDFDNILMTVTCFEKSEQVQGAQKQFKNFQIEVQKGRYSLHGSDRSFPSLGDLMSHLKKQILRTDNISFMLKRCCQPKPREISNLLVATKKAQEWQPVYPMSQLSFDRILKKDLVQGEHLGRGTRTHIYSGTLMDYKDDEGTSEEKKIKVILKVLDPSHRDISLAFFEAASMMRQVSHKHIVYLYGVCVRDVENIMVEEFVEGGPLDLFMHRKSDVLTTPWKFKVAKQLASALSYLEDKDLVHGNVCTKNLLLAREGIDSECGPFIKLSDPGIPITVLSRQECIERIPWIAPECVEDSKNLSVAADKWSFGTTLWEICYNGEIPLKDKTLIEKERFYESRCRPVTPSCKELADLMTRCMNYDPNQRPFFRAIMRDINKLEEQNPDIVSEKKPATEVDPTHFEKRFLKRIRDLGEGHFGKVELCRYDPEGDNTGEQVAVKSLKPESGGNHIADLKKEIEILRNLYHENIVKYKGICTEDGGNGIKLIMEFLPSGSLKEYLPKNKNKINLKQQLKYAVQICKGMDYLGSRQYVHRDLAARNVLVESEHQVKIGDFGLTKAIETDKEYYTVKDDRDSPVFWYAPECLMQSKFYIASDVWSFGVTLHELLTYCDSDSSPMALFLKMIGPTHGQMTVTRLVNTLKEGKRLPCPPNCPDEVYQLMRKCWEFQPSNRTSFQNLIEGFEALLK
Chain of Fibroblast growth factor receptor 4 (Homo sapiens) (P22455 22-802 limits assumed): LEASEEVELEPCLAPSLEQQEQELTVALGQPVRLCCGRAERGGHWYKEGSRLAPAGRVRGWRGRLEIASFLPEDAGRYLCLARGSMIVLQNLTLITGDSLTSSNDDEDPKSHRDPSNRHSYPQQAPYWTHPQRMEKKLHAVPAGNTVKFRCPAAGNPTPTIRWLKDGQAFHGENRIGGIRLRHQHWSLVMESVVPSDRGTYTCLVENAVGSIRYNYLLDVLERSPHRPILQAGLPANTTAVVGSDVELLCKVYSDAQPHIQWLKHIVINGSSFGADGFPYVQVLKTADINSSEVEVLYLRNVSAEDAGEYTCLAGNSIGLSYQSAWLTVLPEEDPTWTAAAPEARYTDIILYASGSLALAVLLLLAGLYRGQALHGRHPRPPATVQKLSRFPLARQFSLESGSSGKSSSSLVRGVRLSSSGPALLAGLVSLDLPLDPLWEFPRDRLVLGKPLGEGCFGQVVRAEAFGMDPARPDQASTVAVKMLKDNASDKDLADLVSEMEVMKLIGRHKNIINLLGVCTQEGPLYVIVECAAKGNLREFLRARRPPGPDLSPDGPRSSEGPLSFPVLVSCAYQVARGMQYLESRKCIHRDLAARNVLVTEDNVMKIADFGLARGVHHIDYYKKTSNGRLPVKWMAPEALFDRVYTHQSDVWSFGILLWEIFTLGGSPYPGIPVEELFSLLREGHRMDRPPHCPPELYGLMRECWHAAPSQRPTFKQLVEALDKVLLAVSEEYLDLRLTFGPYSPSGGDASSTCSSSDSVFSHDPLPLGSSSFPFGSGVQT
Chain of Proto-oncogene tyrosine-protein kinase Src (Homo sapiens) (P12931 2-536 limits assumed): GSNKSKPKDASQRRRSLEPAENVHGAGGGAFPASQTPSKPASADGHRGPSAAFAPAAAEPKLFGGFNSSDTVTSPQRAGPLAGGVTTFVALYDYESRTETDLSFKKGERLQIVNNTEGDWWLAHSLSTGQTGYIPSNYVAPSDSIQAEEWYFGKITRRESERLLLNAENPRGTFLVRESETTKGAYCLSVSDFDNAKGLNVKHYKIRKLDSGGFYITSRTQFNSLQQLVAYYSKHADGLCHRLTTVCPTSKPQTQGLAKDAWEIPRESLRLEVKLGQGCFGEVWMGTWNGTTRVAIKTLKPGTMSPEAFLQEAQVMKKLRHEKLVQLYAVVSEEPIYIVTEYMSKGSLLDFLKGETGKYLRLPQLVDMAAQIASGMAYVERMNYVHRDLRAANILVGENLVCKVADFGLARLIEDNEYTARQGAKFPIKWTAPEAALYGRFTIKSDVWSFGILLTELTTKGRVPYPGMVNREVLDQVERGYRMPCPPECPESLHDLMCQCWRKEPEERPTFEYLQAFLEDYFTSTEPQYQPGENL
Chain of Serine/threonine-protein kinase PAK 2 (Homo sapiens) (Q13177 whole entry, the tested form may be a part): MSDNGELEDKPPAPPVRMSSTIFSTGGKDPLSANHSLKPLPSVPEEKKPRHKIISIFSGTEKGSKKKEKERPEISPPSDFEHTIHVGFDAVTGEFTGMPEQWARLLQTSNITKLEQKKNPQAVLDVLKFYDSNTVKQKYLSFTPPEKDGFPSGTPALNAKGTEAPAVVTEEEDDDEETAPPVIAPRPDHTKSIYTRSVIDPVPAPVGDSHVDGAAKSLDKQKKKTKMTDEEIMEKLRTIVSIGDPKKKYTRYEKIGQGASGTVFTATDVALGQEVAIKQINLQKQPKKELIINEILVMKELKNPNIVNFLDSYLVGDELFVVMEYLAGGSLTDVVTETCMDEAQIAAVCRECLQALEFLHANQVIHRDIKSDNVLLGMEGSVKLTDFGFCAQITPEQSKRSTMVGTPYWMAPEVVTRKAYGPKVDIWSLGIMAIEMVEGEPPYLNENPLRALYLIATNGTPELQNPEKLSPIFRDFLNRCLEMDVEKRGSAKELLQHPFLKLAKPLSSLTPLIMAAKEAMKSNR

Compound | inhibition [1] [%] | inhibition [2] [%] | inhibition [3] [%] | inhibition [4] [%] | inhibition [5] [%] | inhibition [6] [%] | inhibition [7] [%] | inhibition [8] [%] | inhibition [9] [%] | inhibition [10] [%] | inhibition [11] [%] | inhibition [12] [%] | inhibition [13] [%] | inhibition [14] [%] | IC50 (A-431) [nM] | IC50 (HCC827) [nM] | IC50 (NCI-H1975) [nM]
CCOC(=O)c1ccc(Nc2cc(NC(=O)CCCC(=O)O)ncn2)cc1 | 4.9 | 5.6 | -0.6 | 11.4 | 8.4 | 11.5 | -3.1 | -1.4 | 5.9 | 56.3 | 12.7 | 1.2 | 15.7 | 2.9 |  |  | 
O=C(O)CCCC(=O)Nc1cc(N2CCOCC2)ncn1 | -1.5 | 5.6 | 4 | 11.7 | 6 | 16.4 | -2.4 | 2.5 | -4.4 | 21.6 | 16.7 | -3.2 | 9.4 | -9.5 | 780 | 1560 | 1160
O=C(O)CCCC(=O)Nc1cc(Nc2cccc(Cl)c2)ncn1 | 57.3 | 13.5 | 8.8 | 83.7 | 9.6 | 35.5 | -1 | -0.6 | 13.3 | 78.2 | 79.3 | 1.1 | 16.9 | 12.3 | > 30000 | 4020 | > 30000
COc1ccc(Nc2cc(NC(=O)c3ccccc3)ncn2)cc1 | 55.8 | -1.6 | 1.8 | 27.7 | 5.6 | 6.9 | -0.8 | -7.9 | 26 | 44.8 | 16.6 | 3.5 | 13.4 | 2.3 | 9460 | 5350 | 11400
COc1cccc(Nc2cc(Nc3cc(OC)ccc3OC)ncn2)c1 | -4.2 | 4.8 | 4.8 | 33.2 | 6.8 | 59.1 | -1.4 | 0 | 0.4 | 53.5 | 47.5 | -2.1 | 4.7 | 18.1 | 740 | 1140 | 890
COc1cccc(Nc2cc(NC(=O)CCCC(=O)O)ncn2)c1 | -1.9 | 24 | 21.6 | 16.6 | 18.8 | 10.5 | -0.7 | -4.4 | 13.3 | 13.5 | 11.3 | 13.3 | 18.9 | 11.8 |  |  | 
